# Assay outcomes (PubChem BioAssay)
# Hits are enriched below; roughly 2.2% of the tested compounds scored in any of these assays.
# dFosB act-1 – activators of mouse delta FosB homodimer | purified delta FosB, TAMRA-CDK5 oligo fluorescence polarization; percent of positive-control signal above neutral wells | 0.99% of 340,000 active | P13346 | activation, % at 25 µM | AID 493131;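 active = mean activation above about 17%, with every replicate also reaching it, limit read from the data, passing the limit was not always enough; inconclusive = only one of the two conditions met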
# CAL PDZ FP-1 – CAL PDZ (human) peptide binding inhibition. purified CAL PDZ, TMR-peptide fluorescence polarization, 1 h. inhibition, % at 24.9 µM. 0.92% of 300,000 active. Q9HD26. AID 602252;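 active = mean inhibition of at least 30% with at least half of replicates also reaching 30%; inconclusive = no clear call, values can overlap the other calls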;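 also: 0% = DMSO neutral control and 100% = excess unlabeled competitor peptide PRC23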
# CAL PDZ FP-2 – inhibitors of human CAL PDZ peptide binding; purified CAL PDZ, TMR-peptide fluorescence polarization, 1 h; inhibition, % at 20 µM; 0.02% of 330,000 active; AID 504414;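 active = highest replicate inhibition of at least 40%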;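 also: plate controls were DMSO neutral control wells for no effect and unlabeled competitor peptide control wells for full effect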
#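 System: purified tagged CAL PDZ domain construct (CerCALP). Schedule: 1 h incubation at room temperature before polarization reading. Medium: 25 mM sodium phosphate pH 7.4, 150 mM NaCl, TCEP, IgG, Thesit. Read-out: percent inhibition from loss of millipolarization. Measured by: FP readout, S and P plane fluorescence. Probe or stimulus: fluorescent TMR peptide probe.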
# Rtt109 Vps75 – blocks Candida albicans Rtt109/Vps75 acetyltransferase activity; purified Rtt109/Vps75, ThioGlo CoA-SH fluorescence, 4 h; inhibition, % at 34.9 µM; 0.16% of 330,000 active;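 active = inhibition of at least 50% in every replicate; inconclusive = best replicate reaches 50% inhibition but some replicates fall short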
# Target sequence (Q5AAJ8 whole entry, looked up): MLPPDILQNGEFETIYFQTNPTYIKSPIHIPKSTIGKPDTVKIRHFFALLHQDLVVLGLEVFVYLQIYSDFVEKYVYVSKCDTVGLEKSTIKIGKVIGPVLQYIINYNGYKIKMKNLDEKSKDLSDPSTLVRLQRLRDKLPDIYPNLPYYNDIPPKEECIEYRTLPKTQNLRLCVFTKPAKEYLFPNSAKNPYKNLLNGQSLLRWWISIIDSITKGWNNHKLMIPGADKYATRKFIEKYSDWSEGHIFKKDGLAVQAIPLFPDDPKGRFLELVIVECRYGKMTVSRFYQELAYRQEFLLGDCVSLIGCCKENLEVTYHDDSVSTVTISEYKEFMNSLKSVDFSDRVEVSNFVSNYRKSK
# CDK5 inh – inhibitors of human CDK5/p35 kinase; Recombinant CDK5/p35, ADP-Glo luminescence, 60 min; inhibition, % at 10 µM; 0.01% of 330,000 active;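 active = highest replicate inhibition of at least 50% and at least 75% of replicates reaching 50%; inconclusive = only one of the two criteria met; inactive = both criteria failed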;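 also: plate controls were DMSO neutral control for no effect and GW8510 at 10 µM for full effect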
# Dyrk1A ADPGlo – inhibitors of rat Dyrk1A kinase | 0.43% of 310,000 active | ADP-Glo luminescence, NFATc1 peptide | AID 504441 | inhibition, % at 12.5 µM | Q63470; in the data active = inhibition above about 50%;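 also: plate controls were vehicle with enzyme for no effect and no enzyme for full effect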
# dFosB act-2 – activators of mouse delta FosB homodimer DNA binding; shares compounds with dFosB act-1; purified delta FosB, TAMRA-CDK5 oligo fluorescence polarization; normalised: neutral wells 0, positive control 100; activation, % at 24.9 µM; 2,400 tested, under 10 active; AID 588690;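 active = highest replicate activation at or above 34% and every replicate reaching that threshold; inconclusive = meets only one of the two criteria; inactive = meets neither criterion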;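 also: higher polarization means more probe DNA bound by delta FosB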
# * hit, by the source's call; ? = inconclusive; . = no result shown.
SMILES,dFosB act-1,CAL PDZ FP-1,CAL PDZ FP-2,Rtt109 Vps75,CDK5 inh,Dyrk1A ADPGlo,dFosB act-2
Cc1cccc(NC(=O)Cc2nnc(NC(=O)Nc3ccccc3F)s2)c1,40*,8,-1,-4,1,-4,2
Cc1ccnc(NC(c2cccnc2)c2ccc3cccnc3c2O)c1 (stereo not given),-8,-1,-3,10,0,-3,.
Cc1ccc(C(=O)c2coc3ccc(O)cc23)cc1,-4,-1,-2,6,1,-8,.
CCOC(=O)c1c(NC(=O)CN2C(=O)c3ccccc3C2=O)sc(Cc2ccc3c(c2)OCO3)c1C,-2,.,0,8,0,-2,.
COc1ccc(N(C)C(=O)CN(C)S(=O)(=O)c2ccc3c(c2)c(=O)n(C)c(=O)n3C)c(OC)c1,-12,-2,0,-2,1,-2,.
COc1cccc(/C=C/C(=O)OCC(=O)c2ccc3c(c2)NC(=O)CO3)c1OC,-11,-6,-1,0,-2,6,.
O=C(N=c1ccn(-c2nc3ccccc3nc2NS(=O)(=O)c2ccc(Cl)cc2)cc1)c1cccs1,31*,-4,-3,-8,1,-7,3
COc1ccc(C(=O)NNC(=O)C(NC(=O)c2ccccc2NC(=O)c2ccco2)C(C)C)cc1 (stereo not given),32*,-4,-1,-2,0,5,-1
CCOc1ccc2nc(N(CCCN(C)C)C(=O)c3ccc4c(c3)CCCC4)sc2c1,26*,3,-4,13,-1,3,5
Cc1csc(NC(=O)c2cc3c(C)nn(Cc4ccccc4Cl)c3s2)n1,46*,-3,-2,7,4,0,7
Cc1ccccc1Nc1nc(N)nc(CSc2n[nH]c(N)n2)n1,-2,.,1,24,5,-1,.
O=C(Cn1c(=O)n(-c2ccc(F)cc2)c(=O)c2sccc21)NC1CCCCC1,31*,0,0,-3,1,0,5
O=C(Nc1ccc(F)cc1)Nc1ccc(Cl)cn1,42*,.,-2,-6,2,1,1
CCNC(=O)NC(=O)C(C)Oc1ccc(Br)cc1Br (stereo not given),-2,-1,0,5,-1,3,.
CCN(CC)CCNc1ccnc2cc(Cl)ccc12,9,-1,-2,-4,4,5,.
CC(C)c1ccc2[nH]c3nc(SCC(=O)NC4CC4)nnc3c2c1,30*,.,-3,-17,0,2,0
CC(=O)Nc1ccc(/C(C)=N/NC(=O)c2ccc(COc3ccccc3Cl)o2)cc1,31*,0,1,1,-7,10,-2
COc1ccc(CNCC(O)(c2ccc(Cl)cc2)c2ccc(Cl)cc2)cc1,21*,-10,0,6,-3,1,0
N#Cc1ccc(-c2cccnc2)nc1SCc1ccc(Cl)cc1Cl,108*,-1,-2,-12,-1,2,3
C#CCOCCOCCOCCNc1nc(N2CCN(C(=O)[C@H](CCCCN)n3cc([C@@H](N)CC(C)C)nn3)CC2)nc(N2CCN(C(=O)[C@H](CCCCN)n3cc([C@@H](N)CC(C)C)nn3)CC2)n1,19*,-3,1,?,3,0,?
COc1ccc(CC(=O)NC(c2ccccc2)c2ccccc2)cc1S(=O)(=O)N1CCOCC1,-5,.,1,33,-1,18,.
O=C(COC(=O)c1ccc2ncsc2c1)NCc1ccccc1Cl,24*,2,-2,-1,-2,.,-6
O=C(N/N=C/c1ccc(Cl)cc1Cl)c1ccc2nc[nH]c2c1,1,0,-7,-1,0,3,.
O=c1[nH]c(/C(Cl)=C/c2cc(Cl)ccc2O)nc2cc(Cl)ccc12,31*,.,0,-3,-1,1,-1
CCc1ccc(C(=O)Cc2cc3cccc(OC)c3oc2=O)cc1,-8,-2,0,-3,1,-2,.
SMILES,dFosB act-1,CAL PDZ FP-1,CAL PDZ FP-2,Rtt109 Vps75,CDK5 inh,Dyrk1A ADPGlo,dFosB act-2
COc1ccccc1CNC(=O)CN1C(=O)c2cccc(N)c2C1=O,8,-6,-3,-110,2,8,.
O=C(N/N=C/C(Cl)=C/c1ccccc1)c1ccc2c(c1)OCO2,11,2,-2,6,1,0,.
CNC(=O)N(O)C1N(/N=C/c2ccccc2OC)C(=S)SC1(C)C (stereo not given),1,.,0,-4,1,.,.
CC(C)(C)NC(=O)CN(C(=O)Cn1nnc(-c2ccc(Cl)cc2)n1)C1CCN(Cc2ccccc2)CC1,26*,-1,-4,11,0,1,-1
O=c1[nH]ncc(NCc2ccc(Cl)cc2)c1Cl,5,.,-1,-5,4,0,.
Cc1cc(N/N=C/c2ccccc2Cl)nc(NCc2ccccc2)n1,51*,-3,-1,-1,-2,-7,4
COc1ccc(NC(=O)CN2C(=O)NC(c3ccccc3)(c3ccccc3)C2=O)cc1OC,-9,-4,-1,18,1,7,.
O=C(CNC(=O)c1ccc(-c2ccccc2)cc1)Nc1ccc(S(=O)(=O)Nc2ncccn2)cc1,25*,-2,-3,-14,0,-4,4
O=C(NCc1ccccc1Cl)c1ccccc1CCc1ccccc1,-6,-5,-1,3,0,0,.
Cc1ccc(C(=O)NCC(=O)Nc2ccc(C)c(S(=O)(=O)Nc3ccc(Cl)cc3)c2)s1,36*,-7,0,2,-11,3,0
Cc1ccc(C)c(NC(=O)c2ccccc2NS(=O)(=O)c2cc([N+](=O)[O-])ccc2C)c1,27*,4,-1,-3,0,1,6
NC(=O)CC(NC(=O)Cc1cccc2ccccc12)c1ccc(NCc2ccccc2)c([N+](=O)[O-])c1 (stereo not given),47*,-6,1,1,-1,-11,2
CN(CC(=O)Nc1cc(Cl)ccc1Cl)C1CCS(=O)(=O)C1 (stereo not given),5,0,-3,-9,-6,5,.
O=C(NCc1ccc2c(c1)OCO2)c1ccc2c(=O)n(C3CCCC3)c(=O)[nH]c2c1,40*,-3,-4,7,1,2,-4
CCCCCCCC[n+]1cccc(C(=O)N(CC)CC)c1,-1,-3,-2,.,-1,-3,.
CCOc1cc2[nH]c(=S)n(Cc3ccc(C)o3)c(=O)c2cc1OCC,34*,.,0,-2,0,3,3
Brc1ccc(-c2noc3c2-c2nc(-c4ccccc4)sc2CC3)cc1,-2,-1,0,-5,-1,1,.
